29 compounds from ChEMBL document CHEMBL1127302 (J Med Chem, 1994) can be followed below.

One may read the Ki as a measure of affinity in units of concentration, obtained from inhibition or displacement. Read a high Ki as lower affinity.

The target in assay [1] is Neuronal acetylcholine receptor. Kind of assay: In vitro binding affinity to neuronal nAChRs was determined by measuring the displacement of [3H]cytisine in rat brain. The class given is tissue-based. A digest of the protocol:
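Whole rat brain membrane preparation; displacement of [3H]cytisine from neuronal nAChRs. Binding normalised to equilibrium dissociation constants (Ki). Values are means ± SEM.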
Background: Displacement assays read how much labelled ligand stays bound in the presence of the test substance.

Assay [2] deals with Neuronal acetylcholine receptor (Rattus norvegicus) (UniProt P04757+P09483+P12389+P12390+P12392+P43144+Q9JLB5+P12391+P43143+P20420+Q05941). Kind of assay: In vitro neuronal nAChRs evoked [3H]dopamine release was determined in rat striatal slices at concentration of 10e-6 M. Format: functional.

For the compound `Cc1cc([C@H]2CCCN2C)no1`, in assay [1], the Ki came out at 1330 nM.
In turn, `CN1CCC[C@@H]1c1cc(C(F)(F)F)no1` registered a Dopamine release in assay [2] of 92%. In assay [1], this compound registered a Ki of 6.1 nM.
As to `CN1CCC[C@@H]1c1cc(-c2ccccc2)no1`, in assay [1], the affinity, expressed as Ki, was 788 nM.
`CN1CCC[C@@H]1c1cc(CO)no1` returned a Dopamine release in assay [2] of 41%. In assay [1], this compound displayed a Ki of 126 nM.
For `CCc1cc([C@H]2CCCN2)on1` the same measures were 30% and 552 nM.
`CCc1cc([C@@H]2CCCN2C)on1`: the Dopamine release in assay [2] came out at 46%.
For the compound `Cc1cc([C@H]2CCCN2C)on1`, the Dopamine release in assay [2] came to 95%.
Turning to `c1ccc(-c2cc([C@H]3CCCN3)on2)cc1`, the Ki in assay [1] was more than 10000 nM.
Compound `Cc1cc([C@H]2CCCN2C)sn1` had a Dopamine release in assay [2] of 41%.
The same measure, in the same setting: in the case of `c1cncc([C@@H]2CCCN2)c1` it was 155%; in that of `Cc1cc([C@@H]2CCCN2C)sn1`, 22%; in that of `c1cncc([C@H]2CCCN2)c1`, 93%.
Turning to `CN1CCC[C@H]1c1cccnc1`, the Dopamine release in assay [2] stood at 126%.
The compound `CN1CCC[C@@H]1c1cc(Cc2ccccc2)no1` displayed a Dopamine release in assay [2] of 30%. Moreover, in assay [1], the Ki amounted to 7.4 nM.
As for `CCCCc1cc([C@H]2CCCN2)on1`, the Ki in assay [1] stood at 5000 nM. This lies in the single-digit micromolar range.
`Cc1cc([C@H]2CCCN2)on1` had a Dopamine release in assay [2] of 43%. This compound also displayed a Ki in assay [1] of 333 nM.
For `Cc1cc([C@@H]2CCCN2)sn1` the same measures were 56% and 228 nM.
Compound `CCc1cc([C@H]2CCCN2C)on1` gave a Dopamine release in assay [2] of 78%. The same compound came in with a Ki in assay [1] of 7.6 nM.
With `COCc1cc([C@H]2CCCN2C)on1`, the Dopamine release in assay [2] came out at 51%. Besides, affinity in assay [1] was put at a Ki of 21.9 nM.
Turning to `Cc1cc([C@@H]2CCCN2C)on1`, the Dopamine release in assay [2] came to 85%.
The compound `CCCCc1cc([C@H]2CCCN2C)on1` had a Dopamine release in assay [2] of 38%. Further, in assay [1], the Ki stood at 24.2 nM.
For `CCCc1cc([C@H]2CCCN2C)on1` the same measures were 45% and 14 nM.
The corresponding values for `Cc1cc([C@H]2CCCN2)sn1` are 61% and 51 nM.
In turn, `CN1CCC[C@@H]1c1cccnc1` had a Dopamine release in assay [2] of 114%.
The compound `CCc1cc([C@@H]2CCCN2)on1` yielded a Dopamine release in assay [2] of 79%. Further, affinity in assay [1] was put at a Ki of 11.7 nM.
Regarding `CCOC(=O)c1cc([C@H]2CCCN2C)on1`, in assay [1], the Ki was found to be 890 nM.
The same measure, in the same setting: in the case of `CCCc1cc([C@H]2CCCN2)on1` it was more than 10000 nM.
`Cc1cc([C@@H]2CCCN2)on1` gave a Dopamine release in assay [2] of 111%. Further, in assay [1], the Ki was 7.4 nM.
The corresponding values for `CCN1CCC[C@@H]1c1cc(C)no1` are 64% and 34.3 nM.
